Assays:
Chikungunya virus = test: Antiviral activity against chikungunya virus Indian ocean strain 899 infected in Vero cells assessed as virus-induced cytopathic effect after 6 to 7 days; format: functional, cell-based; conditions: Indian ocean strain 899, Vero
[1] = Selectivity index, CC50 for african green monkey Vero cells to EC50 for chikungunya virus Indian ocean strain 899; format: toxicity, cell-based; conditions: read-out: Ratio CC50/EC50
[2] = system: Human immunodeficiency virus 1; test: Antiviral activity against HIV1 3B infected in MT4 cells assessed as cell viability after 5 days by MTT assay; format: functional, organism-based; conditions: Human immunodeficiency virus 1, 3B, MT4, 120 h
In short: (§1)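 MT-4 cells ([…] cells/mL suspension) infected with HIV-1 IIIB or HIV-2 ROD at 100−300 CCID50, with mock-infected wells run in parallel. Serial 5-fold compound dilutions in triplicate wells. Viability by MTT after 5 days, absorbance at 540 and 690 nm, median OD of three wells. Median ± median absolute deviation from ≥3 independent assays.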

[3] = Selectivity index, CC50 for african green monkey Vero cells to EC50 for HIV1 3B; format: toxicity, cell-based; conditions: read-out: Ratio CC50/EC50
In short: (§2)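 SI = CC50 in Vero cells ÷ EC50 against HIV-1 IIIB or HIV-2 ROD. CC50 is the 50% antimetabolic concentration from MTS dose−response in Vero. EC50 is from the MT-4/MTT 5-day antiviral assay.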

[4] = system: Human immunodeficiency virus 2; test: Antiviral activity against HIV2 ROD infected in MT4 cells assessed as cell viability after 5 days by MTT assay; format: functional, organism-based; conditions: Human immunodeficiency virus 2, ISOLATE ROD, MT4, 120 h; in short: as §1
[5] = Selectivity index, CC50 for african green monkey Vero cells to EC50 for HIV2 ROD; format: toxicity, cell-based; conditions: read-out: Ratio CC50/EC50; in short: as §2

| SMILES | EC50 (Chikungunya virus) [µM] | selectivity ratio [1] | EC50 [2] [µM] | selectivity ratio [3] | EC50 [4] [µM] | selectivity ratio [5] |
| --- | --- | --- | --- | --- | --- | --- |
| CCCC(=O)O[C@@]12[C@H](O)[C@@H](C)[C@@]3(O)[C@@H](C=C(CO)C[C@]4(O)C(=O)C(C)=C[C@@H]34)[C@@H]1C2(C)C | 20 | 12.3 | 122 | > 3 | 25 |  |
| CCCCCCCCCCCCCC(=O)O[C@@H]1[C@@H](C)[C@@]2(O)[C@@H](C=C(CO)C[C@]3(O)C(=O)C(C)=C[C@@H]23)[C@@H]2C(C)(C)[C@]12OC(C)=O [PHORBOL MYRISTATE ACETATE] |  | 1960 | 0.0009 | 220 | 0.0007 |  |
| C=C(C)[C@]12C[C@@H](C)[C@@]34O[C@](Cc5ccccc5)(O[C@@H]1[C@@H]3C=C(COC(=O)Cc1ccc(O)c(OC)c1)C[C@]1(O)C(=O)C(C)=C[C@@H]41)O2 [RESINIFERATOXIN] | 1.8 | 2.3 | 26 | 8 | 22.6 |  |
| CNc1ccccc1C(=O)O[C@@H]1[C@@H](C)[C@@]2(O)[C@@H](C=C(CO)C[C@]3(O)C(=O)C(C)=C[C@@H]23)[C@@H]2C(C)(C)[C@]12OC(C)=O | 15 | 1.1 | 0.009 | 749 | 3 |  |
| CCCCCCCCCCCCCC(=O)O[C@@]12[C@H](O)[C@@H](C)[C@@]3(O)[C@@H](C=C(CO)C[C@]4(O)C(=O)C(C)=C[C@@H]34)[C@@H]1C2(C)C | 0.99 | 9 | 0.24 | 107 | 0.078 |  |
| CCCCCCCCCC(=O)O[C@@H]1[C@@H](C)[C@@]2(O)[C@@H](C=C(CO)C[C@]3(O)C(=O)C(C)=C[C@@H]23)[C@@H]2C(C)(C)[C@]12OC(=O)CCCCCCCCC | 0.006 | 686 | 0.0012 | 754 | 0.0002 |  |
| CC(=O)O[C@@]12C[C@@H](C)[C@@]3(O)[C@@H](C=C(CO)C[C@]4(O)C(=O)C(C)=C[C@@H]34)[C@@H]1C2(C)C [PROSTRATIN] | 2.7 | 22.8 | 1.9 | 171 | 0.9 |  |
| CCCCCCCCCCCCCC(=O)O[C@@H]1[C@@H](C)[C@@]2(O)[C@@H](C=C(CO)C[C@@]3(O)C(=O)C(C)=C[C@@H]23)[C@@H]2C(C)(C)[C@]12OC(C)=O |  | 1.9 | > 18 |  | > 17 |  |
| CCCCCCCCCC(=O)O[C@@]12[C@H](O)[C@@H](C)[C@@]3(O)[C@@H](C=C(CO)C[C@]4(O)C(=O)C(C)=C[C@@H]34)[C@@H]1C2(C)C | 2.2 | 9.7 | 0.9 | 130 | 0.15 |  |
| CC1=C[C@H]2[C@@]3(O)[C@H](C)[C@@H](O)[C@]4(O)[C@H]([C@@H]3C=C(CO)C[C@]2(O)C1=O)C4(C)C [PHORBOL] | > 343 | > 1 | > 343 | > 1 | > 343 |  |
| CCCC(=O)O[C@@H]1[C@@H](C)[C@@]2(O)[C@@H](C=C(CO)C[C@]3(O)C(=O)C(C)=C[C@@H]23)[C@@H]2C(C)(C)[C@]12OC(=O)CCC | 1.8 | 2.1 | 0.079 | 3160 | 0.014 |  |
| CC(=O)OCC1=C[C@H]2[C@@H]3C(C)(C)[C@]3(OC(C)=O)[C@H](OC(C)=O)[C@@H](C)[C@]2(O)[C@@H]2C=C(C)C(=O)[C@@]2(O)C1 | 32.6 | 2.2 | 27.4 | > 9 | 6.6 |  |
| CCCCCCCCC(=O)O[C@@H]1[C@@H](C)[C@@]2(O)[C@@H](C=C(COC(=O)Cc3ccc(O)c(OC)c3)C[C@]3(O)C(=O)C(C)=C[C@@H]23)[C@@H]2C(C)(C)[C@]12OC(=O)CCCCCCCC | 0.6 | 3.7 | 0.036 | 483 | 0.004 |  |
| CCCCCC(=O)O[C@@H]1[C@@H](C)[C@@]2(O)[C@@H](C=C(CO)C[C@]3(O)C(=O)C(C)=C[C@@H]23)[C@@H]2C(C)(C)[C@]12OC(=O)CCCCC | 3.2 | 1.8 | 0.007 | 2890 | 0.0012 |  |
| CCCC(=O)O[C@@H]1[C@@H](C)[C@@]2(O)[C@@H](C=C(C=O)C[C@]3(O)C(=O)C(C)=C[C@@H]23)[C@@H]2C(C)(C)[C@]12OC(=O)CCC | 13.1 | 2.7 | > 20 |  | > 35 |  |
| CC(=O)O[C@@]12[C@H](O)[C@@H](C)[C@@]3(O)[C@@H](C=C(CO)C[C@]4(O)C(=O)C(C)=C[C@@H]34)[C@@H]1C2(C)C | > 174 |  | > 217 | 1 | 101 |  |
| CCCCCCCCCC(=O)O[C@@H]1[C@@H](C)[C@@]2(O)[C@@H](C=C(CO)C[C@]3(O)C(=O)C(C)=C[C@@H]23)[C@@H]2C(C)(C)[C@]12O | 4.9 | 1.5 | 4.9 | 4 | 2 |  |
| CC1=C[C@]23C(=O)[C@@H](C=C(COC(=O)c4ccccc4)[C@@H](O)[C@]2(O)[C@H]1OC(=O)c1ccccc1)[C@H]1[C@@H](C[C@H]3C)C1(C)C | 1.2 | 6.4 | 0.027 | 3400 | 0.009 |  |
| C/C=C(/C)C(=O)O[C@H]1C(C)=C[C@]23C(=O)[C@@H](C=C(CO)[C@@H](O)[C@]12O)[C@H]1[C@@H](C[C@H]3C)C1(C)C [INGENOL MEBUTATE] | 22.9 | 2.3 | 0.017 | 7850 | 0.009 |  |
| CC(=O)O[C@@H]1[C@@H](C)[C@@]2(O)[C@@H](C=C(CO)C[C@]3(O)C(=O)C(C)=C[C@@H]23)[C@@H]2C(C)(C)[C@]12O | > 245 | 0.8 | > 307 | > 1 | > 307 |  |
| CCCCCCCCCCCCCC(=O)O[C@@H]1[C@@H](C)[C@@]2(O)[C@@H](C=C(C=O)C[C@]3(O)C(=O)C(C)=C[C@@H]23)[C@@H]2C(C)(C)[C@]12OC(C)=O | 0.7 | 5.9 | 3.3 | 5 | 1.2 |  |
| C/C=C(\C)C(=O)O[C@@H]1[C@@H](C)[C@@]2(O)[C@@H](C=C(CO)C[C@]3(O)C(=O)C(C)=C[C@@H]23)[C@@H]2C(C)(C)[C@]12OC(=O)CCCCCCCCC | 1.1 | 3.3 | 0.0015 | 600 | 0.0002 |  |
| Cc1cn([C@H]2C[C@H](N=[N+]=[N-])[C@@H](CO)O2)c(=O)[nH]c1=O [ZIDOVUDINE] |  |  | 7.1 | 3520 | 6 | > 4180 |
| CC(=O)O[C@@H]1[C@@H](C)[C@@]2(O)[C@@H](C=C(CO)C[C@]3(O)C(=O)C(C)=C[C@@H]23)[C@@H]2C(C)(C)[C@]12OC(C)=O | 9.4 | 4.2 | 4.8 | > 59 | 1 |  |
| CCCCCCCCCC(=O)O[C@@H]1[C@@H](C)[C@@]2(O)[C@@H](C=C(CO)C[C@@]3(O)C(=O)C(C)=C[C@@H]23)[C@@H]2C(C)(C)[C@]12OC(=O)CCCCCCCCC | 1.5 | 2.2 | > 16 |  | > 16 |  |
| CC1=C[C@]23C(=O)[C@@H](C=C(CO)[C@@H](O)[C@]2(O)[C@H]1O)[C@H]1[C@@H](C[C@H]3C)C1(C)C [INGENOL] | 30.1 | 4.8 | 209 | > 2 | 131 |  |
| CC(=O)OCC1=C[C@H]2[C@@H]3C(C)(C)[C@]3(OC(C)=O)[C@H](O)[C@@H](C)[C@]2(O)[C@@H]2C=C(C)C(=O)[C@@]2(O)C1 | 24.6 | 1.7 | > 279 | 1 | 243 |  |
| COc1cc(CC(=O)OCC2=C[C@H]3[C@@H]4C(C)(C)[C@]4(OC(C)=O)[C@H](OC(=O)Cc4ccccc4)[C@@H](C)[C@]3(O)[C@@H]3C=C(C)C(=O)[C@@]3(O)C2)ccc1O | 1.7 | 14.2 | 0.75 | 23 | 0.08 |  |
